According to article PMC5812400 (ESMO Open, 2018):
Entries after “also recorded” stand apart in the source; their conditions may differ.

Test system: adult patients with advanced non-haematological malignancies
Assay: Safety and tolerability
Assay type: in vivo, human
In short: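 Patients on milled oral capsules, fasted, in 28-day cycles. AEs and SAEs recorded from first dose through 30 days after last dose. Graded by NCI CTCAE v4.03 and coded to MedDRA v19.0. Relatedness to study drug judged by investigator.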

CC(C)n1nc(-c2ccc3oc(N)nc3c2)c2c(N)ncnc21 [TAK-228, Sapanisertib]
Drug-related AE: Dry mouth (QW 20 mg (n=7)): 0 n (%)
Drug-related AE: Fatigue (QW 20 mg (n=7)): 3 (43) n (%)
Drug-related AE: Hyperglycaemia (QW 20 mg (n=7)): 0 n (%)
Drug-related AE: Nausea (QW 20 mg (n=7)): 4 (57) n (%)
Drug-related AE: Pruritus (QW 20 mg (n=7)): 0 n (%)
Drug-related AE: Rash (maculopapular) (QW 20 mg (n=7)): 0 n (%)
Drug-related AE: Stomatitis (QW 20 mg (n=7)): 0 n (%)
Drug-related AE: Vomiting (QW 20 mg (n=7)): 2 (29) n (%)
Drug-related SAE (QW 20 mg (n=7)): 0 n (%)
Drug-related grade ≥3 AE (QW 20 mg (n=7)): 2 (29) n (%)
Grade ≥3 AE (QW 20 mg (n=7)): 5 (71) n (%)
Grade ≥3 AE: Abdominal pain (QW 20 mg (n=7)): 1 (14) n (%)
Grade ≥3 AE: Anaemia (QW 20 mg (n=7)): 1 (14) n (%)
Grade ≥3 AE: Diarrhoea (QW 20 mg (n=7)): 1 (14) n (%)
Grade ≥3 AE: Hypercalcaemia (QW 20 mg (n=7)): 0 n (%)
Grade ≥3 AE: Hyperglycaemia (QW 20 mg (n=7)): 0 n (%)
Grade ≥3 AE: Hypophosphataemia (QW 20 mg (n=7)): 0 n (%)
Grade ≥3 AE: Hypotension (QW 20 mg (n=7)): 2 (29) n (%)
Grade ≥3 AE: Nausea (QW 20 mg (n=7)): 1 (14) n (%)
Grade ≥3 AE: Vomiting (QW 20 mg (n=7)): 1 (14) n (%)
On-study deaths (QW 20 mg (n=7)): 0 n (%)
SAE (QW 20 mg (n=7)): 4 (57) n (%)
AE resulting in TAK-228 discontinuation (QW 30 mg (n=13)): 3 (23) n (%)
Drug-related AE (QW 30 mg (n=13)): 11 (85) n (%)
Drug-related AE: Asthaenia (QW 30 mg (n=13)): 0 n (%)
Drug-related AE: Decreased appetite (QW 30 mg (n=13)): 2 (15) n (%)
Drug-related AE: Dehydration (QW 30 mg (n=13)): 0 n (%)
Drug-related AE: Diarrhoea (QW 30 mg (n=13)): 2 (15) n (%)
Drug-related AE: Dry mouth (QW 30 mg (n=13)): 1 (8) n (%)
Drug-related AE: Fatigue (QW 30 mg (n=13)): 6 (46) n (%)
Drug-related AE: Hyperglycaemia (QW 30 mg (n=13)): 3 (23) n (%)
Drug-related AE: Nausea (QW 30 mg (n=13)): 5 (39) n (%)
Drug-related AE: Pruritus (QW 30 mg (n=13)): 1 (8) n (%)
Drug-related AE: Rash (maculopapular) (QW 30 mg (n=13)): 2 (15) n (%)
Drug-related AE: Stomatitis (QW 30 mg (n=13)): 2 (15) n (%)
Drug-related AE: Vomiting (QW 30 mg (n=13)): 7 (54) n (%)
Drug-related SAE (QW 30 mg (n=13)): 2 (15) n (%)
Drug-related grade ≥3 AE (QW 30 mg (n=13)): 4 (31) n (%)
Grade ≥3 AE (QW 30 mg (n=13)): 7 (54) n (%)
Grade ≥3 AE: Abdominal pain (QW 30 mg (n=13)): 1 (8) n (%)
Grade ≥3 AE: Anaemia (QW 30 mg (n=13)): 1 (8) n (%)
Grade ≥3 AE: Hypercalcaemia (QW 30 mg (n=13)): 2 (15) n (%)
Grade ≥3 AE: Hyperglycaemia (QW 30 mg (n=13)): 3 (23) n (%)
Grade ≥3 AE: Hypophosphataemia (QW 30 mg (n=13)): 1 (8) n (%)
Grade ≥3 AE: Hypotension (QW 30 mg (n=13)): 0 n (%)
Grade ≥3 AE: Nausea (QW 30 mg (n=13)): 1 (8) n (%)
Grade ≥3 AE: Vomiting (QW 30 mg (n=13)): 1 (8) n (%)
On-study deaths (QW 30 mg (n=13)): 1 (8) n (%)
SAE (QW 30 mg (n=13)): 6 (46) n (%)
AE resulting in TAK-228 discontinuation (QW Total (n=20)): 3 (15) n (%)
Drug-related AE (QW Total (n=20)): 16 (80) n (%)
Drug-related AE: Asthaenia (QW Total (n=20)): 1 (5) n (%)
Drug-related AE: Decreased appetite (QW Total (n=20)): 3 (15) n (%)
Drug-related AE: Dehydration (QW Total (n=20)): 1 (5) n (%)
Drug-related AE: Diarrhoea (QW Total (n=20)): 6 (30) n (%)
Drug-related AE: Dry mouth (QW Total (n=20)): 1 (5) n (%)
Drug-related AE: Fatigue (QW Total (n=20)): 9 (45) n (%)
Drug-related AE: Hyperglycaemia (QW Total (n=20)): 3 (15) n (%)
Drug-related AE: Nausea (QW Total (n=20)): 9 (45) n (%)
Drug-related AE: Pruritus (QW Total (n=20)): 1 (5) n (%)
Drug-related AE: Rash (maculopapular) (QW Total (n=20)): 2 (10) n (%)
Drug-related AE: Stomatitis (QW Total (n=20)): 2 (10) n (%)
Drug-related AE: Vomiting (QW Total (n=20)): 9 (45) n (%)
Drug-related SAE (QW Total (n=20)): 2 (10) n (%)
Drug-related grade ≥3 AE (QW Total (n=20)): 6 (30) n (%)
Grade ≥3 AE (QW Total (n=20)): 12 (60) n (%)
Grade ≥3 AE: Abdominal pain (QW Total (n=20)): 2 (10) n (%)
Grade ≥3 AE: Anaemia (QW Total (n=20)): 2 (10) n (%)
Grade ≥3 AE: Diarrhoea (QW Total (n=20)): 1 (5) n (%)
Grade ≥3 AE: Hypercalcaemia (QW Total (n=20)): 2 (10) n (%)
Grade ≥3 AE: Hyperglycaemia (QW Total (n=20)): 3 (15) n (%)
Grade ≥3 AE: Hypophosphataemia (QW Total (n=20)): 1 (5) n (%)
Grade ≥3 AE: Hypotension (QW Total (n=20)): 2 (10) n (%)
Grade ≥3 AE: Nausea (QW Total (n=20)): 2 (10) n (%)
Grade ≥3 AE: Vomiting (QW Total (n=20)): 2 (10) n (%)
On-study deaths (QW Total (n=20)): 1 (5) n (%)
SAE (QW Total (n=20)): 10 (50) n (%)
Asthaenic conditions, patients (QW arm): 60%
Drug-related AE of any grade: diarrhoea (QW arm): 30%
Drug-related AE of any grade: fatigue (QW arm): 45%
Drug-related AE of any grade: nausea (QW arm): 45%
Drug-related AE of any grade: vomiting (QW arm): 45%
Grade ≥3 AE: Abdominal pain (QW arm): 10%
Grade ≥3 AE: Anaemia (QW arm): 10%
Grade ≥3 AE: Hypercalcaemia (QW arm): 10%
Grade ≥3 AE: Hyperglycaemia (QW arm): 15%
Grade ≥3 AE: Hypotension (QW arm): 10%
Grade ≥3 AE: Nausea (QW arm): 10%
Grade ≥3 AE: Vomiting (QW arm): 10%
SAEs, patients (QW arm): 50%
Patients experiencing AEs (TAK-228 QD arm): 100%
Patients with drug-related AEs (TAK-228 QD arm): 94%
Patients experiencing AEs (TAK-228 QW arm): 95%
Patients with drug-related AEs (TAK-228 QW arm): 80%
AEs of interest (hyperglycaemia, rash, renal insufficiency, mucosal inflammation and asthaenic conditions), patients (all treatment arms): ≥ 10%
Most commonly reported drug-related AEs (fatigue, diarrhoea and nausea), patients (treatment period, across all treatment arms): ≥ 25%
On-study deaths and relatedness to study drugs (whole study, all arms): Three on-study deaths occurred, all considered unrelated to study drugs; also recorded: Three deaths occurred during the study, one in each treatment arm; none were considered related to study drugs
